Test results as given in ChEMBL document CHEMBL1123012, “Ellipticine derivatives with an affinity to the estrogen receptor, an approach to develop intercalating drugs with a specific effect on the hormone-dependent breast cancer” (J Med Chem, 1985).

Legend:
Calf thymus DNA = experiment: Inhibitory concentration against ethidium bromide binding to DNA; format: nucleic-acid assay; conditions: Bos taurus
How it was run: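 Fluorometric competition with ethidium bromide bound to sonicated calf thymus DNA, 20 °C, 0.02 M sodium acetate pH 5.5. Final DNA 2.5 × 10^-6 M (base pairs), ethidium 5 × 10^-6 M; competitor added in portions. Excitation 546 nm, emission 590 nm. Bound ethidium per base pair plotted vs rf (competitor/DNA bp). rf50 taken at 50% displacement of bound ethidium.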

L1210 [1] = experiment: Lethal concentration required to reduce cloning efficiency of L1210 cell line to a factor of 0.37 after 24 hour exposure; format: cell-based; conditions: mouse, l1210, 24 h
L1210 [2] = experiment: The effective dose against L1210 cell growth; format: functional; conditions: Mus musculus, read-out: ED50 (the source's name)
How it was run: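 Exponentially growing L1210 cells (1 × 10^5/mL) in RPMI 1640 with 10% fetal calf serum, penicillin, streptomycin and 60 µM β-mercaptoethanol. Exposed to a range of drug concentrations in nonagitated suspension for 24 h at 37 °C, 5% CO2. Cells counted electronically; duplicate treated cultures compared with triplicate untreated controls. ED50 taken from percent inhibition plotted against log concentration.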

| rf50 (Calf thymus DNA) | EC50 (L1210 [2]) | SMILES | Co (L1210 [1]) |
| --- | --- | --- | --- |
| 0.86 | – | COc1ccc2[nH]c3c(C)c4cc[n+](CC(=O)NCCCCCNCCOc5ccc(/C(=C(/Cl)c6ccccc6)c6ccccc6)cc5)cc4c(C)c3c2c1 | – |
| 0.7 | 5 µM | COc1ccc2[nH]c3c(C)c4cc[n+](CC(=O)N(CCCCCN)CCOc5ccc(/C(=C(/Cl)c6ccccc6)c6ccccc6)cc5)cc4c(C)c3c2c1.[Cl-] | 9 µM |
| 0.32 | 4 µM | Cc1c2cc[n+](CC(=O)NCCCCCNCCOc3ccc(/C(=C(/Cl)c4ccccc4)c4ccccc4)cc3)cc2c(C)c2c1[nH]c1ccc(O)cc12.[Cl-] | > 10 µM |
| 10 | – | COc1ccc2[nH]c3c(C)c4cc[n+](CC(=O)NCCCCCN(CCOc5ccc(/C(=C(/Cl)c6ccccc6)c6ccccc6)cc5)C(=O)C[n+]5ccc6c(C)c7[nH]c8ccc(OC)cc8c7c(C)c6c5)cc4c(C)c3c2c1 | – |
| 4.8 | 4 µM | Cc1c2cc[n+](CC(=O)NCCCCCN(CCOc3ccc(/C(=C(/Cl)c4ccccc4)c4ccccc4)cc3)C(=O)C[n+]3ccc4c(C)c5[nH]c6ccc(O)cc6c5c(C)c4c3)cc2c(C)c2c1[nH]c1ccc(O)cc12.[Cl-].[Cl-] | > 10 µM |

Second part, the molecule before the results:

| SMILES | rf50 (Calf thymus DNA) | EC50 (L1210 [2]) | Co (L1210 [1]) |
| --- | --- | --- | --- |
| CCN(CC)CCOc1ccc(/C(=C(/Cl)c2ccccc2)c2ccccc2)cc1 | 20 | – | – |
| Cc1c2cc[n+](CCNC(=O)CC3(C)CC[C@H]4[C@@H]5CCc6cc(O)ccc6[C@H]5CC[C@@]43C)cc2c(C)c2c1[nH]c1ccccc12.[Br-] (stereo partly specified) | 1.5 | 0.5 µM | 0.15 µM |
| CCN(CC)CCOc1ccc(/C(=C(\Cl)c2ccccc2)c2ccccc2)cc1 | 20 | – | – |
